Results from ChEMBL document CHEMBL4350995, “Synthesis and antiproliferative activity of culicinin D analogues containing simplified AHMOD-based residues” (Eur J Med Chem, 2019).
Numbered stars: 1 amine (or outer) side, 2 acyl side, 3 side chain; on linkers, the order of the positions; unused ones are H or OH. Square brackets hold non-standard residues; d marks the D form. Peptide text beside a SMILES is read from it. * marks the point of attachment. X3 = CCC(=O)C[C@@H](O)C[C@@H](C)C[C@H](N[*:1])C(=O)[*:2]; X8 = CCC(=O)C[C@H](O)C[C@@H](C)C[C@H](N[*:1])C(=O)[*:2]; X2 = CCCC[C@@H](O)C[C@@H](C)C[C@H](N[*:1])C(=O)[*:2]; X6 = CCCC[C@H](O)C[C@@H](C)C[C@H](N[*:1])C(=O)[*:2]; X4 = CCCCCCCC[C@@H](C)C[C@H](N[*:1])C(=O)[*:2]; Nva(5-pentanoyl) = CCCCC(=O)CCC[C@H](N)C(=O)O; X1 = CCCCCC[C@@H](C)C[C@H](N[*:1])C(=O)[*:2]; NH((S)CH(Me)CH2NHC2H4OH) = C[C@@H](CNCCO)N*; X9 = CCC(=O)CC(O)CCC[C@H](N[*:1])C(=O)[*:2]; X5 = CCCCCCC(=O)CCC[C@H](N[*:1])C(=O)[*:2]; Gly(decyl) = CCCCCCCCCC[C@H](N)C(=O)O; X7 = O=C([C@H](CCCCO)N[*:1])[*:2]; Aoc(2) = CCCCCC[C@H](N)C(=O)O; hSer = N[C@@H](CCO)C(=O)O; Aib = CC(C)(N)C(=O)O; Butyryl = CCCC(=O)*; βAla = NCCC(=O)O

Assays:
Format in all cases: functional, cell-based
MDA-MB-468 = assay: Antiproliferative activity against human MDA-MB-468 cells incubated for 5 days by SRB assay; conditions: MDA-MB-468, 120 h
In short: (§1)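 STR-authenticated cells, <3 months passage, in DMEM + 10% FCS at 37 °C, 5% CO2, were seeded at 2000 cells/well and attached overnight. They were then exposed in duplicate to 3-fold serial dilutions from a 30 mM DMSO stock for 5 days. Staining was with sulphorhodamine B. IC50 was interpolated from 4-parameter logistic fits versus peptide-free controls on the same plate. Values are mean ± SEM, n = 2–3 independent experiments.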

SK-BR-3 = assay: Antiproliferative activity against human SKBR3 cells incubated for 5 days by SRB assay; conditions: SK-BR-3, 120 h; in short: as §1
T47D = assay: Antiproliferative activity against human T47D cells incubated for 5 days by SRB assay; conditions: 120 h
In short: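 Cells were grown in RPMI + 10% FCS (37 °C, 5% CO2, STR-authenticated, <3 months passage) and seeded at 1500 cells/well. After overnight attachment they received 3-fold serial dilutions (30 mM DMSO stock) in duplicate for 5 days. Total cells were measured by sulphorhodamine B staining. IC50 was interpolated from a 4-parameter logistic fit against same-plate untreated controls. Values are mean ± SEM, n = 2–3.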

NCI-H460 = assay: Antiproliferative activity against human NCI-H460 cells incubated for 5 days by SRB assay; conditions: NCI-H460, 120 h
In short: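 Cultured in alpha MEM + 5% FCS, 37 °C, 5% CO2; STR-authenticated, <3 months passage. Seeded at 300 cells/well and attached overnight, then given duplicate 3-fold serial dilutions of peptide (30 mM DMSO stock) for 5 days. Read-out was sulphorhodamine B staining. IC50 was interpolated from a 4-parameter logistic fit versus peptide-free controls. Values are mean ± SEM of 2–3 independent experiments.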

Compound	IC50 (MDA-MB-468) [nM]	IC50 (SK-BR-3) [nM]	IC50 (T47D) [nM]	IC50 (NCI-H460) [nM]
CCCCCC[C@@H](C)C[C@H](NC(=O)C(C)(C)NC(=O)C(C)(C)NC(=O)[C@H](CCCCN)NC(=O)[C@@H]1CCCN1C(=O)CCC)C(=O)N[C@@H](CC(C)C)C(=O)NC(C)(C)C(=O)N[C@@H](CC(C)C)C(=O)NCCC(=O)N[C@@H](C)CNCCO (Butyryl-PK[Aib][Aib][X1]L[Aib]L[βAla]-{NH((S)CH(Me)CH2NHC2H4OH)})	> 1000	> 1000	> 1000	> 1000
CCCCCC[C@@H](C)C[C@H](NC(=O)C(C)(C)NC(=O)C(C)(C)NC(=O)[C@H](CC(C)C)NC(=O)[C@@H]1CCCN1C(=O)CCC)C(=O)N[C@@H](CC(C)C)C(=O)NC(C)(C)C(=O)N[C@@H](CC(C)C)C(=O)NCCC(=O)N[C@@H](C)CNCCO (Butyryl-PL[Aib][Aib][X1]L[Aib]L[βAla]-{NH((S)CH(Me)CH2NHC2H4OH)})	90	280	70	130
CCCCCC[C@@H](C)C[C@H](NC(=O)C(C)(C)NC(=O)C(C)(C)NC(=O)[C@H](CO)NC(=O)[C@@H]1CCCN1C(=O)CCC)C(=O)N[C@@H](CC(C)C)C(=O)NC(C)(C)C(=O)N[C@@H](CC(C)C)C(=O)NCCC(=O)N[C@@H](C)CNCCO (Butyryl-PS[Aib][Aib][X1]L[Aib]L[βAla]-{NH((S)CH(Me)CH2NHC2H4OH)})	74	> 500	66	127
CCCCCC[C@@H](C)C[C@H](NC(=O)C(C)(C)NC(=O)C(C)(C)NC(=O)[C@H](CCCCCC)NC(=O)[C@@H]1CCCN1C(=O)CCC)C(=O)N[C@@H](CC(C)C)C(=O)NC(C)(C)C(=O)N[C@@H](CC(C)C)C(=O)NCCC(=O)N[C@@H](C)CNCCO (Butyryl-P[Aoc(2)][Aib][Aib][X1]L[Aib]L[βAla]-{NH((S)CH(Me)CH2NHC2H4OH)})	140	240	170	190
CCCCCCCCCC[C@H](NC(=O)[C@@H]1CCCN1C(=O)CCC)C(=O)NC(C)(C)C(=O)NC(C)(C)C(=O)N[C@@H](C[C@H](C)CCCCCC)C(=O)N[C@@H](CC(C)C)C(=O)NC(C)(C)C(=O)N[C@@H](CC(C)C)C(=O)NCCC(=O)N[C@@H](C)CNCCO (Butyryl-P[Gly(decyl)][Aib][Aib][X1]L[Aib]L[βAla]-{NH((S)CH(Me)CH2NHC2H4OH)})	59	280	232	382
CCCCCC[C@@H](C)C[C@H](NC(=O)C(C)(C)NC(=O)C(C)(C)NC(=O)[C@H](CCCC(=O)CCCC)NC(=O)[C@@H]1CCCN1C(=O)CCC)C(=O)N[C@@H](CC(C)C)C(=O)NC(C)(C)C(=O)N[C@@H](CC(C)C)C(=O)NCCC(=O)N[C@@H](C)CNCCO (Butyryl-P[Nva(5-pentanoyl)][Aib][Aib][X1]L[Aib]L[βAla]-{NH((S)CH(Me)CH2NHC2H4OH)})	10	30	10	10
CCCCCC[C@@H](C)C[C@H](NC(=O)C(C)(C)NC(=O)C(C)(C)NC(=O)[C@H](C[C@H](C)C[C@H](O)CCCC)NC(=O)[C@@H]1CCCN1C(=O)CCC)C(=O)N[C@@H](CC(C)C)C(=O)NC(C)(C)C(=O)N[C@@H](CC(C)C)C(=O)NCCC(=O)N[C@@H](C)CNCCO (Butyryl-P[X2][Aib][Aib][X1]L[Aib]L[βAla]-{NH((S)CH(Me)CH2NHC2H4OH)})	111	327	197	126
CCCCCC[C@@H](C)C[C@H](NC(=O)C(C)(C)NC(=O)C(C)(C)NC(=O)[C@H](C[C@H](C)C[C@H](O)CC(=O)CC)NC(=O)[C@@H]1CCCN1C(=O)CCC)C(=O)N[C@@H](CC(C)C)C(=O)NC(C)(C)C(=O)N[C@@H](CC(C)C)C(=O)NCCC(=O)N[C@@H](C)CNCCO (Butyryl-P[X3][Aib][Aib][X1]L[Aib]L[βAla]-{NH((S)CH(Me)CH2NHC2H4OH)})	11	35	7	8
CCCCCCCC[C@@H](C)C[C@H](NC(=O)[C@@H]1CCCN1C(=O)CCC)C(=O)NC(C)(C)C(=O)NC(C)(C)C(=O)N[C@@H](C[C@H](C)CCCCCC)C(=O)N[C@@H](CC(C)C)C(=O)NC(C)(C)C(=O)N[C@@H](CC(C)C)C(=O)NCCC(=O)N[C@@H](C)CNCCO (Butyryl-P[X4][Aib][Aib][X1]L[Aib]L[βAla]-{NH((S)CH(Me)CH2NHC2H4OH)})	40	236	31	37
CCCCCCC(=O)CCC[C@H](NC(=O)[C@@H]1CCCN1C(=O)CCC)C(=O)NC(C)(C)C(=O)NC(C)(C)C(=O)N[C@@H](C[C@H](C)CCCCCC)C(=O)N[C@@H](CC(C)C)C(=O)NC(C)(C)C(=O)N[C@@H](CC(C)C)C(=O)NCCC(=O)N[C@@H](C)CNCCO (Butyryl-P[X5][Aib][Aib][X1]L[Aib]L[βAla]-{NH((S)CH(Me)CH2NHC2H4OH)})	8	18	6	5
CCCCCC[C@@H](C)C[C@H](NC(=O)C(C)(C)NC(=O)C(C)(C)NC(=O)[C@H](C[C@H](C)C[C@@H](O)CCCC)NC(=O)[C@@H]1CCCN1C(=O)CCC)C(=O)N[C@@H](CC(C)C)C(=O)NC(C)(C)C(=O)N[C@@H](CC(C)C)C(=O)NCCC(=O)N[C@@H](C)CNCCO (Butyryl-P[X6][Aib][Aib][X1]L[Aib]L[βAla]-{NH((S)CH(Me)CH2NHC2H4OH)})	297	> 500	264	234
CCCCCC[C@@H](C)C[C@H](NC(=O)C(C)(C)NC(=O)C(C)(C)NC(=O)[C@H](CCCCO)NC(=O)[C@@H]1CCCN1C(=O)CCC)C(=O)N[C@@H](CC(C)C)C(=O)NC(C)(C)C(=O)N[C@@H](CC(C)C)C(=O)NCCC(=O)N[C@@H](C)CNCCO (Butyryl-P[X7][Aib][Aib][X1]L[Aib]L[βAla]-{NH((S)CH(Me)CH2NHC2H4OH)})	25	59	14	28
CCCCCC[C@@H](C)C[C@H](NC(=O)C(C)(C)NC(=O)C(C)(C)NC(=O)[C@H](C[C@H](C)C[C@@H](O)CC(=O)CC)NC(=O)[C@@H]1CCCN1C(=O)CCC)C(=O)N[C@@H](CC(C)C)C(=O)NC(C)(C)C(=O)N[C@@H](CC(C)C)C(=O)NCCC(=O)N[C@@H](C)CNCCO (Butyryl-P[X8][Aib][Aib][X1]L[Aib]L[βAla]-{NH((S)CH(Me)CH2NHC2H4OH)})	8	32	5	5
CCCCCC[C@@H](C)C[C@H](NC(=O)C(C)(C)NC(=O)C(C)(C)NC(=O)[C@H](CCCC(O)CC(=O)CC)NC(=O)[C@@H]1CCCN1C(=O)CCC)C(=O)N[C@@H](CC(C)C)C(=O)NC(C)(C)C(=O)N[C@@H](CC(C)C)C(=O)NCCC(=O)N[C@@H](C)CNCCO (stereo partly drawn) (Butyryl-P[X9][Aib][Aib][X1]L[Aib]L[βAla]-{NH((S)CH(Me)CH2NHC2H4OH)})	70	500	80	190
CCCCCC[C@@H](C)C[C@H](NC(=O)C(C)(C)NC(=O)C(C)(C)NC(=O)[C@H](CCO)NC(=O)[C@@H]1CCCN1C(=O)CCC)C(=O)N[C@@H](CC(C)C)C(=O)NC(C)(C)C(=O)N[C@@H](CC(C)C)C(=O)NCCC(=O)N[C@@H](C)CNCCO (Butyryl-P[hSer][Aib][Aib][X1]L[Aib]L[βAla]-{NH((S)CH(Me)CH2NHC2H4OH)})	30	108	20	30
CCCCCC[C@@H](C)C[C@H](NC(=O)C(C)(C)NC(=O)C(C)(C)NC(=O)[C@H](CCCC(O)CCCC)NC(=O)[C@@H]1CCCN1C(=O)CCC)C(=O)N[C@@H](CC(C)C)C(=O)NC(C)(C)C(=O)N[C@@H](CC(C)C)C(=O)NCCC(=O)N[C@@H](C)CNCCO (mixture of isomers)	20	100	8	8
